Measurements taken from ChEMBL document CHEMBL4020721 (Eur J Med Chem, 2017).

Assays:
[1] = molecular target: CYP2C9 (Homo sapiens, UniProt P11712); assay: Time dependent irreversible inhibition of CYP2C9 in human liver microsomes at 10 uM preincubated with compound followed by NADPH addition by LC-MS/MS analysis; assay type: ADME; settings: liver microsomes
Method in brief: (§1)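 HLM (0.2 mg/ml) with 10 µM compound were preincubated 0, 5, 10 or 20 min at 37°C with 1 mM NADPH or PBS. Substrate cocktail (halved concentrations) plus NADPH was then added for 10 min. Metabolites were measured by LC-MS/MS. Kobs is the slope of relative activity versus preincubation time.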

[2] = tested on: NCI-H1993; assay: Growth inhibition of human NCI-H1993 cells after 72 hrs by CCK-8 assay; assay type: functional, cell-based; settings: nci-h1993
[3] = tested on: SNU-5; assay: Growth inhibition of human SNU5 cells after 72 hrs by CCK-8 assay; assay type: functional, cell-based; settings: snu-5
[4] = molecular target: T1, CYP2D6 (Homo sapiens, UniProt P10635); assay: Reversible inhibition of CYP2D6 in human liver microsomes at 10 uM after 20 mins in presence of NADPH by LC-MS/MS analysis; assay type: ADME; settings: liver microsomes
[5] = molecular target: CYP2C19 (Homo sapiens, UniProt P33261); assay: Time dependent irreversible inhibition of CYP2C19 in human liver microsomes at 10 uM preincubated with compound followed by NADPH addition by LC-MS/MS analysis; assay type: ADME; method in brief: as §1
[6] = molecular target: T1, CYP2D6; assay: Time dependent irreversible inhibition of CYP2D6 in human liver microsomes at 10 uM preincubated with compound followed by NADPH addition by LC-MS/MS analysis; assay type: ADME; settings: liver microsomes; method in brief: as §1
[7] = molecular target: T2, CYP1A2 (Homo sapiens, UniProt P05177); assay: Time dependent irreversible inhibition of CYP1A2 in human liver microsomes at 10 uM preincubated with compound followed by NADPH addition by LC-MS/MS analysis; assay type: ADME; settings: liver microsomes; method in brief: as §1
T2 sequence (P05177 whole entry): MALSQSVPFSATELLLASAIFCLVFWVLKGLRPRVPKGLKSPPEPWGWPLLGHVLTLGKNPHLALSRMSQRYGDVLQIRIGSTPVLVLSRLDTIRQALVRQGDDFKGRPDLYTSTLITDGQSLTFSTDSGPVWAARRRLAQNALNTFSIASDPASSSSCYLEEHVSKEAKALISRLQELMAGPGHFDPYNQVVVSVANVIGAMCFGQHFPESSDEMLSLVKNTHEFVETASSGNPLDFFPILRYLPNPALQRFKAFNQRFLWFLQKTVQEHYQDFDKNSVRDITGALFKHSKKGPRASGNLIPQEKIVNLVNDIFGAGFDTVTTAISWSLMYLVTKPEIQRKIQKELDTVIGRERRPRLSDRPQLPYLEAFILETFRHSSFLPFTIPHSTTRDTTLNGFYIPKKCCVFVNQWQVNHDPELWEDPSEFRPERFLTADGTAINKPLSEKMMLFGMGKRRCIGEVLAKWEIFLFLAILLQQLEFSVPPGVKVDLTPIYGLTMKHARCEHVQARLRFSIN

[8] = AUC (0 to 24 hrs) in Sprague-Dawley rat plasma at 6 mg/kg, po by UPLC-MS/MS analysis; assay type: ADME, organism-based; design: dose 6 mg/kg, time < 24 hr, route oral
Method in brief: (§2)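 Male Sprague-Dawley rats (180-220 g) were fasted overnight with free access to water. Dosing was intravenous (n=2) or oral at 6 mg/kg (n=3). Heparinized blood was drawn from 0 to 1440 min. Plasma was frozen at -20°C, then precipitated with acetonitrile containing internal standard, centrifuged and analysed by UPLC-MS/MS.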

[9] = tested on: Rattus norvegicus; assay: Oral bioavailability in Sprague-Dawley rat plasma at 6 mg/kg by UPLC-MS/MS analysis; assay type: ADME, organism-based; settings: in vivo; method in brief: as §2
[10] = molecular target: Vascular endothelial growth factor receptor 1 (Homo sapiens, UniProt P17948); assay: Inhibition of FLT1 (unknown origin) using FAM-labeled peptide as substrate preincubated for 5 to 10 mins followed by substrate/ATP addition measured after 30 to 60 mins by mobility shift assay
Method in brief: (§3)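 Caliper mobility-shift assay with FAM-labeled peptide substrate. Buffer: 50 mM HEPES pH 7.5, 0.0015% Brij-35, 10 mM MgCl2, 2 mM DTT, with kinase-specific enzyme levels. […] Incubation was 30-60 min at 28°C, stopped with EDTA buffer. Read-out was % conversion.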

[11] = molecular target: Proto-oncogene tyrosine-protein kinase receptor Ret (Homo sapiens, UniProt P07949); assay: Inhibition of RET (unknown origin) using FAM-labeled peptide as substrate preincubated for 5 to 10 mins followed by substrate/ATP addition measured after 30 to 60 mins by mobility shift assay; method in brief: as §3
[12] = molecular target: Proto-oncogene tyrosine-protein kinase Src (Homo sapiens, UniProt P12931); assay: Inhibition of c-Src (unknown origin) using FAM-labeled peptide as substrate preincubated for 5 to 10 mins followed by substrate/ATP addition measured after 30 to 60 mins by mobility shift assay; method in brief: as §3
[13] = molecular target: Ephrin type-A receptor 2 (Homo sapiens, UniProt P29317); assay: Inhibition of EPHA2 (unknown origin) using FAM-labeled peptide as substrate preincubated for 5 to 10 mins followed by substrate/ATP addition measured after 30 to 60 mins by mobility shift assay; method in brief: as §3
[14] = molecular target: Fibroblast growth factor receptor 1 (Homo sapiens, UniProt P11362); assay: Inhibition of FGFR1 (unknown origin) using FAM-labeled peptide as substrate preincubated for 5 to 10 mins followed by substrate/ATP addition measured after 30 to 60 mins by mobility shift assay; method in brief: as §3
[15] = tested on: NCI-H1993; assay: Antitumor activity against human NCI-H1993 cells xenografted in BALB/c athymic nude mouse assessed as tumor growth inhibition at 0.1 mg/kg, po administered once daily for 3 weeks; assay type: functional; settings: 504 h, read-out: TGI
Method in brief: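 BALB/c nude mice, 5-6 weeks old, kept under SPF conditions, received 7×10^6 NCI-H1993 cells s.c. in the right flank. At 150-250 mm³ they were sorted and randomized, n=7 per group, with vehicle controls. Dosing was oral, once daily for 3 weeks. […] Mean±SEM, Student's t-test.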

[16] = tested on: SNU-5; assay: Antitumor activity against human SNU5 cells xenografted in BALB/c athymic nude mouse assessed as tumor regression at 3 mg/kg, po administered once daily for 2 weeks; assay type: functional
Method in brief: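 Nude BALB/c mice, 5-6 weeks old, under SPF conditions, were implanted s.c. in the right flank with 6×10^6 SNU-5 cells. Groups were sorted at 100-200 mm³, n=6, with vehicle controls. Oral dosing once daily for 2 weeks. Percent tumor regression = 100% × (treated day 0 − treated final)/treated day 0. Mean±SEM, Student's t-test.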

[17] = tested on: Mus musculus; assay: Toxicity in BALB/c athymic nude mouse xenografted with human SNU5 cells assessed as apparent toxicity parameters at 0.3 to 3 mg/kg, po administered once daily for 2 weeks; assay type: organism-based; settings: in vivo, 336 h
Method in brief: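 Female/male BALB/c nude mice (5-6 weeks, SPF). NCI-H1993 cells (7×10^6 in 140 µL) or SNU-5 cells (6×10^6 in 200 µL) injected s.c. into the right flank. Dosing started at mean tumour volume 150-250 mm³ (NCI-H1993) or 100-200 mm³ (SNU-5). Randomized, n = 7 (NCI-H1993) or 6 (SNU-5) per group. Oral dosing once daily; vehicle controls. Body weight and signs of toxicity monitored during treatment.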

T1 sequence (P10635 whole entry): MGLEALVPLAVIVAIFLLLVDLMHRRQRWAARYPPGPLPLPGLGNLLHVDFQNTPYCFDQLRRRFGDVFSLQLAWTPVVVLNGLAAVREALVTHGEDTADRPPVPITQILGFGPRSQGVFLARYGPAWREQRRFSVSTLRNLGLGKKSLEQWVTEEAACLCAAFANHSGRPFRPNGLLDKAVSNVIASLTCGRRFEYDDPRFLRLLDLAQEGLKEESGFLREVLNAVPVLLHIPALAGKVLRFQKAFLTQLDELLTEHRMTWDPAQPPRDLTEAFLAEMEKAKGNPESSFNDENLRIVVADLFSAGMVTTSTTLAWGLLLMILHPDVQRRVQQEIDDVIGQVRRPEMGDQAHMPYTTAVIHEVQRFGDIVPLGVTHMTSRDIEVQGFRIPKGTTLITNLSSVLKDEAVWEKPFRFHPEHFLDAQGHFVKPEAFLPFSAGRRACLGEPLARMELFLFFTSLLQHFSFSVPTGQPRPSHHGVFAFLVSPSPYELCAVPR
Proto-oncogene tyrosine-protein kinase receptor Ret, sequence (P07949 whole entry): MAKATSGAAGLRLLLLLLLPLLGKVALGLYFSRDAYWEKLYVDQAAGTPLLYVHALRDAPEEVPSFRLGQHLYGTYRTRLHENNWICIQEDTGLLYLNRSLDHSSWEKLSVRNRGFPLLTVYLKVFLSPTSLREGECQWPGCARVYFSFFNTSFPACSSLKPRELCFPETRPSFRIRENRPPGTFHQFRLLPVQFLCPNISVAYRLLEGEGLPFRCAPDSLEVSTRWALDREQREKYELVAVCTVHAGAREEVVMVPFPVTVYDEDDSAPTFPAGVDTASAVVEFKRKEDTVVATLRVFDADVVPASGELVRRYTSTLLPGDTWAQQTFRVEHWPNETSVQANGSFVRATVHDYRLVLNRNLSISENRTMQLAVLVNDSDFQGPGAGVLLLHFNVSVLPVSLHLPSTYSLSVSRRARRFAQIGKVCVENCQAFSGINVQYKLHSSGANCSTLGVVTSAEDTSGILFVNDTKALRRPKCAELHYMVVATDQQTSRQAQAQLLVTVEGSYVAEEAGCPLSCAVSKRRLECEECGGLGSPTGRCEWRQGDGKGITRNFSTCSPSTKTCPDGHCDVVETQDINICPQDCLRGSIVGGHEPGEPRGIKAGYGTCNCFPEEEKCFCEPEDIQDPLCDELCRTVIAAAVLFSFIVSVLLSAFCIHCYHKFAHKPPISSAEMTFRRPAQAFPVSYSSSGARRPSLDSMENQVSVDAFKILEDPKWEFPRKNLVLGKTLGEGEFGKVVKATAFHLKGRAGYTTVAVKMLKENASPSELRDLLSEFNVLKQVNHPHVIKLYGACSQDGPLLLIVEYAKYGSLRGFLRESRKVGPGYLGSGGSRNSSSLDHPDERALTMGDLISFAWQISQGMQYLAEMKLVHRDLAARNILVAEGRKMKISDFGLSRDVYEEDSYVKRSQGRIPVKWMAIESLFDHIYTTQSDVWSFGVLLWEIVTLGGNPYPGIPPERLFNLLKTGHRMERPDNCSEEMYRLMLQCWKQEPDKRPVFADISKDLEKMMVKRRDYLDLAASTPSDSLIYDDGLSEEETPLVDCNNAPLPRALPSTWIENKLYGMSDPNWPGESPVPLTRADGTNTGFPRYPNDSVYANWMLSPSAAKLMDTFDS
Vascular endothelial growth factor receptor 1, sequence (P17948 whole entry): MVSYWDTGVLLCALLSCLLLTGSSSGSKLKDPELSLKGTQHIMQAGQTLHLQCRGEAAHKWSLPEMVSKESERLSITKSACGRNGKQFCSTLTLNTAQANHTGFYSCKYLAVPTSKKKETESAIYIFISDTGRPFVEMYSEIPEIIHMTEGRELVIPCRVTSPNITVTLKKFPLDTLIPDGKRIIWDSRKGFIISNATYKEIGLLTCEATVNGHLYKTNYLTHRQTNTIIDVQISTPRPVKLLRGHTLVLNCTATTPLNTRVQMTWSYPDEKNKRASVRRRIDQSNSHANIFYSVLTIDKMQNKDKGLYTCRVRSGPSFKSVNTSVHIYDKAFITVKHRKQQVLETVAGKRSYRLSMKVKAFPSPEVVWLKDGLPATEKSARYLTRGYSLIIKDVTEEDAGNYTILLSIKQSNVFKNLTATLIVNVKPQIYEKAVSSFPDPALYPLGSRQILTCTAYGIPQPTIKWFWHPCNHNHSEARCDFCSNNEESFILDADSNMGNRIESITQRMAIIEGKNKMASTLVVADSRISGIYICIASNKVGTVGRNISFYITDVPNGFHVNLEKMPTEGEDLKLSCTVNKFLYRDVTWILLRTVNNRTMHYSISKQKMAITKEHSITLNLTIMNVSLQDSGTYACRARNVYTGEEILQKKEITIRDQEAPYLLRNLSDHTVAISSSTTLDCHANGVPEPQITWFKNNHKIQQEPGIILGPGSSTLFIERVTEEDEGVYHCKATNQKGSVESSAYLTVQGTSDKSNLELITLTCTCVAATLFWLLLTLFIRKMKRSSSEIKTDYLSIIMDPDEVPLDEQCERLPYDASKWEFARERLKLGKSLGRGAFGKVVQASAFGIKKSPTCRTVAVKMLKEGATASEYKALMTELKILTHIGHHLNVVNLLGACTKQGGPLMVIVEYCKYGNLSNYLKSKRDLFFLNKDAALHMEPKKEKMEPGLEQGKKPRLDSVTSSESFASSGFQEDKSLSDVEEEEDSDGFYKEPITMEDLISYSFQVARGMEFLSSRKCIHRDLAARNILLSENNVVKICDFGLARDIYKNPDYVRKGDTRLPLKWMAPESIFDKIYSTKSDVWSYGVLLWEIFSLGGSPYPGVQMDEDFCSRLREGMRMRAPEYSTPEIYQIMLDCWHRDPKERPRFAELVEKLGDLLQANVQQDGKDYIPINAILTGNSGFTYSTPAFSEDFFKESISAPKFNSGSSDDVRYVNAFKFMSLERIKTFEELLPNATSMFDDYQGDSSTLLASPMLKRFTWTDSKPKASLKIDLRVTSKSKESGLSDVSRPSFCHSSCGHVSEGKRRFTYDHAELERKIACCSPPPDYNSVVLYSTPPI
Proto-oncogene tyrosine-protein kinase Src, sequence (P12931 2-536 limits assumed): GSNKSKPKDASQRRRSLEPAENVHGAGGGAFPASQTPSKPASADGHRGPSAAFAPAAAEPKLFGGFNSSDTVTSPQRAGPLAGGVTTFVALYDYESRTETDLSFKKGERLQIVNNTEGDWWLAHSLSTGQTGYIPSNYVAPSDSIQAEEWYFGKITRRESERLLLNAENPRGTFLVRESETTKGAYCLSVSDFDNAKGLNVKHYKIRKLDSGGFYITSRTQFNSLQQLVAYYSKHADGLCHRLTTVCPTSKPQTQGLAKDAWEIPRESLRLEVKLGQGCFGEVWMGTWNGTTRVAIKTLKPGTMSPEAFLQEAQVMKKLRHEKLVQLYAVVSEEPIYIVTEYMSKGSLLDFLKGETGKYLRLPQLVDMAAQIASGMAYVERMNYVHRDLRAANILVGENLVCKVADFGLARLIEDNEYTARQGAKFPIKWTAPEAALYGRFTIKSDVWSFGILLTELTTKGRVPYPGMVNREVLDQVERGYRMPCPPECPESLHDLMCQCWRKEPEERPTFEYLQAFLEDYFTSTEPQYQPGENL
Fibroblast growth factor receptor 1, sequence (P11362 whole entry): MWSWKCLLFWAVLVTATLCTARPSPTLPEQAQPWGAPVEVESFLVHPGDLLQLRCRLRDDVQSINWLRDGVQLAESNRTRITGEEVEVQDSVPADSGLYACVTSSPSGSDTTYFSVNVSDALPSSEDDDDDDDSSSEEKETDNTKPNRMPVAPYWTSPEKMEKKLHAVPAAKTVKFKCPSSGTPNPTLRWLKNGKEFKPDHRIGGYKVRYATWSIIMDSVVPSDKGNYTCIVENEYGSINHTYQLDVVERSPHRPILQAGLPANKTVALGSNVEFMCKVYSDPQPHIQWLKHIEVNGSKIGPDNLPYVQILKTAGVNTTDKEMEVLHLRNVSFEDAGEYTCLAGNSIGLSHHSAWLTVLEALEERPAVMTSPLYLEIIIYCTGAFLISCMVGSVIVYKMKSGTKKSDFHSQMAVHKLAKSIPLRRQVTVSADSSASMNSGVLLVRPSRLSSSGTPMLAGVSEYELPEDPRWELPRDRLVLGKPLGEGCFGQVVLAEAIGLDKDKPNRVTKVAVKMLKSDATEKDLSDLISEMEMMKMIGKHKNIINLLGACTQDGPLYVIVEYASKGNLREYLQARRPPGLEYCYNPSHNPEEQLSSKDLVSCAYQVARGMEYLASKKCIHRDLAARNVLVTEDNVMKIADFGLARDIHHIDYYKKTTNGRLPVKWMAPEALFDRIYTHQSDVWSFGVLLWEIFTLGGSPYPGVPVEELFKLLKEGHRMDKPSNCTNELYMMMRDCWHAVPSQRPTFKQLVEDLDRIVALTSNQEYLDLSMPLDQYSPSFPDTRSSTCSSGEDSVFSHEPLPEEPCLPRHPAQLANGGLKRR
CYP2C9, sequence (P11712 whole entry): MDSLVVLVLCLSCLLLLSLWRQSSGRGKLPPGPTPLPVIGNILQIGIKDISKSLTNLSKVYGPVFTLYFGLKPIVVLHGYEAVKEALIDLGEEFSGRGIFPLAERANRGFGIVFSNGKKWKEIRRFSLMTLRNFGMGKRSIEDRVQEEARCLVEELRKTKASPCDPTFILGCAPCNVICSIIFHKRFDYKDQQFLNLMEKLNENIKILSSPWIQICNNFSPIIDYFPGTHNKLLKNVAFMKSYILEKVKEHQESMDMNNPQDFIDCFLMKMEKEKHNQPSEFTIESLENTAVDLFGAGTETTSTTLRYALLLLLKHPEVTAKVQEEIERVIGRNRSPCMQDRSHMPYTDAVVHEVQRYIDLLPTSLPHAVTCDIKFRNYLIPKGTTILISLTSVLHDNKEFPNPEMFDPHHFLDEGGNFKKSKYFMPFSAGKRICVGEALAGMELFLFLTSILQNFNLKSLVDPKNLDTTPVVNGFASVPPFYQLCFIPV

inhibition at 10 µM [1]: < 50%
IC50 [2]: 0.0011 µM
IC50 [3]: 0.002 µM
inhibition at 20 min, 10 µM [4]: < 50%
inhibition at 10 µM [5]: < 50%
inhibition at 10 µM [6]: < 50%
inhibition at 10 µM [7]: < 50%
AUC(0-t) at 24 h [8]: 1250 ng·h/mL
F [9]: 12.1%
IC50 [10]: > 30 µM
IC50 [11]: > 30 µM
IC50 [12]: 17.1 µM
IC50 [13]: > 30 µM
IC50 [14]: > 30 µM
Compound: CC(c1cc2cc(-c3cnn(C)c3)cnc2cc1F)n1nnc2ncc(-c3cnn(CCO)c3)nc21 (stereo in doubt; 14)
inhibition in vivo at 0.1 mg/kg [15]: 55.5%
Activity [16]: 87.9%
Activity [17]: Non-Toxic
